Assay results: the array DNA melting data of Ke et al. (doi:10.1101/2024.01.08.574731)

Experiments:
[1] = folding enthalpy; higher = less favourable; fluorescence melt of hairpins on a sequencing array, two-state fit; conditions: sodium 0.088 M
Outline: (§1)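 Folding enthalpy and melting temperature were estimated with bootstrapped two-state fits and combined across four replicates by inverse-variance weighting, with fitted temperatures raised by 9.35 °C to match UV melts. The data were Cy3 fluorescence of library hairpins, with annealed Cy3 and quencher oligos, on a sequenced MiSeq flow cell in 50 mM Na-HEPES pH 8.0, 25 mM NaCl, imaged in 2.5 °C steps up to 60 °C and normalised to pre-quench Cy3 and control constructs.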

[2] = melting temperature; fluorescence melt of hairpins on a sequencing array, two-state fit, raised by 9.35 °C to match UV melts; conditions: sodium 0.088 M
Outline: as §1

Row | Sequence | folding enthalpy [1] | Tm [2]
1 | GCACGGCGAAAGCTGAGC ((.(.((....)).).)) | -19 kcal/mol | 55.8 °C
2 | GATCTACTTTAGATC ((((((...)))))) | -30.1 kcal/mol | 41.7 °C
3 | GTCAGTGGAAACACCGAC (((.(((....))).))) | -26.9 kcal/mol | 40.4 °C
4 | GATCCGTTCGCGGATC ((((((....)))))) | -50.4 kcal/mol | 61.3 °C
5 | GCCTGACGAAAGTCCGGC (((.(((....))).))) | -41.4 kcal/mol | 56.7 °C
6 | GATCGTCCGCACGATC ((((((....)))))) | -39.6 kcal/mol | 54.4 °C
7 | GTCGAAACGAAAGTTGAC (((..(((....)))))) | -18.5 kcal/mol | 37.2 °C
8 | GCCCACGAAAGTGTTGGC ((((((....)))..))) | -20.4 kcal/mol | 49 °C
9 | GATCAGGTCCTGATC ((((((...)))))) | -35.2 kcal/mol | 51.9 °C
10 | GCCCTCCGAAAGGAGGC (((.(((....)))))) | -11.9 kcal/mol | 61.2 °C
11 | GACTTGCCGAAAGGCGTC (((..(((....)))))) | -11.6 kcal/mol | 36.4 °C
12 | GTGGTCGAAAGACGGCAC ((((((....)))..))) | -16.8 kcal/mol | 38.5 °C
13 | GTCCGTGGAAACGTGGAC ((((..(....)..)))) | -21.5 kcal/mol | 45.4 °C
14 | GGCTGCGGAAACGCAGTC (.(((((....))))).) | -22.4 kcal/mol | 66.1 °C
15 | GCTCGGCGAAAGCCTGGC ((..(((....)))..)) | -12.7 kcal/mol | 53.8 °C
16 | GATACAGGAAACCGTATC (((((.(....).))))) | -29.6 kcal/mol | 36.5 °C
17 | CGGTCGGAAACGACCCCG ((((((....)))..))) | -9.36 kcal/mol | 37.3 °C
18 | GAGACCGGAAACGGTTTC ((.((((....)))).)) | -22.5 kcal/mol | 49.5 °C
19 | GTTTAGGGAAACTTAAGC (.(((.(....).))).) | -15.4 kcal/mol | 33.6 °C
20 | GAACTGGGAAACCAGCTC ((.((((....)))).)) | -19.4 kcal/mol | 38.5 °C
21 | GATCAGCCGTCTGATC ((((((....)))))) | -43.6 kcal/mol | 51.6 °C
22 | GATCACCAAGGTGATC ((((((....)))))) | -43.3 kcal/mol | 60 °C
23 | GCGGTGAACCGC ((((....)))) | -30 kcal/mol | 61.1 °C
24 | GGATGACCGAAAGGTTCC (((..(((....)))))) | -10.9 kcal/mol | 34.2 °C

Row | Sequence | folding enthalpy [1] | Tm [2]
25 | GGTGTACCGAAAGGTACC (((..(((....)))))) | -9.75 kcal/mol | 44.7 °C
26 | GATCCTCAGGAGGATC ((((((....)))))) | -30.9 kcal/mol | 55.2 °C
27 | GACCCCCCGAAAGGGGTC (((..(((....)))))) | -15.2 kcal/mol | 57.2 °C
28 | GCATAGCGAAAGCTGGGC ((..(((....)))..)) | -18.1 kcal/mol | 56.5 °C
29 | GATCCTTTTAAGGATC ((((((....)))))) | -36.6 kcal/mol | 57.9 °C
30 | GTTTTGGGAAACTAAAGC (.(((.(....).))).) | -16.3 kcal/mol | 27.3 °C
31 | GCGCACCGAAAGGTCGC (((.(((....)))))) | -25.7 kcal/mol | 67 °C
32 | GTCTTCGGAAACGGAGAC ((((.((....)).)))) | -39.1 kcal/mol | 50.4 °C
33 | GTCGACGAAAGTCTGGAC ((((((....)))..))) | -16.1 kcal/mol | 39.8 °C
34 | GACACTGGAAACAGTGTC (((((((....))))))) | -37 kcal/mol | 66 °C
35 | GCCTCCGAAAGGAAGGC ((((((....))).))) | -31.9 kcal/mol | 62 °C
36 | GATACGGGAAACCGTATC (((((((....))))))) | -35.8 kcal/mol | 59.4 °C
37 | GCGTCAGGAAACCAACGC ((((..(....)..)))) | -25.1 kcal/mol | 40.3 °C
38 | GGAGTCCGAAAGGATCC (((.(((....)))))) | -21.6 kcal/mol | 47.8 °C
39 | GTAAGCGAAAGCTGATAC ((((((....)))..))) | -12.2 kcal/mol | 29.8 °C
40 | GATCTTTTATAAGATC ((((((....)))))) | -34.5 kcal/mol | 44.1 °C
41 | GAGTGGCGAAAGCCCTC (((.(((....)))))) | -16.4 kcal/mol | 51.3 °C
42 | GACTAGCGAAAGCTTGTC (((.(((....))).))) | -31.3 kcal/mol | 54.7 °C
43 | GAGCGAGGAAACCCGCTC (((((.(....).))))) | -32.5 kcal/mol | 54.7 °C
44 | GCAGAAACGAAAGTTTGC (((..(((....)))))) | -20.3 kcal/mol | 35.7 °C
45 | GATCACACTAGTGATC ((((((....)))))) | -43.4 kcal/mol | 58.8 °C
46 | GATCCTAAGTAGGATC ((((((....)))))) | -39.5 kcal/mol | 51.7 °C
47 | GGACTCGAAAGAGATCC ((((((....))).))) | -22.1 kcal/mol | 44.7 °C
48 | GATCAAAGTTTTGATC ((((((....)))))) | -29.2 kcal/mol | 46.1 °C

Row | Sequence | folding enthalpy [1] | Tm [2]
49 | GTAGTGCGAAAGCAGTAC (((.(((....))).))) | -31.2 kcal/mol | 58.2 °C
50 | GTGCGGGGAAACCTGCGC (.((.((....)).)).) | -26.7 kcal/mol | 51.9 °C
51 | GGACACTCGAAAGAGTCC (((..(((....)))))) | -15.9 kcal/mol | 39 °C
52 | GTTCATGGAAACACGAAC ((((.((....)).)))) | -28.4 kcal/mol | 34.4 °C
53 | GCCAAGCGAAAGCGTAGC ((.(.((....)).).)) | -13.3 kcal/mol | 47.5 °C
54 | GTCAGGCGAAAGCCCGAC (((.(((....))).))) | -23.2 kcal/mol | 48.8 °C
55 | GATCTGAGTTCAGATC ((((((....)))))) | -43.7 kcal/mol | 49.9 °C
56 | GGTCCGCGAAAGCGACC (((.(((....)))))) | -16.8 kcal/mol | 62.4 °C
57 | GAGTTGCGAAAGCACTC (((.(((....)))))) | -21.7 kcal/mol | 53.9 °C
58 | GTTGGGCGAAAGCCAAAC (((.(((....))).))) | -21.5 kcal/mol | 56.9 °C
59 | GATCGTACACACGATC ((((((....)))))) | -40.7 kcal/mol | 54.4 °C
60 | GTTGCCGAAAGGCCAAC ((((((....))).))) | -14.4 kcal/mol | 47.3 °C
61 | GGGTATCGAAAGATCCCC (((.(((....))).))) | -22.7 kcal/mol | 50.2 °C
62 | GCGGCACACCGC ((((....)))) | -25.5 kcal/mol | 57.5 °C
63 | GTTAGGCGAAAGCCAAAC (((.(((....))).))) | -15.9 kcal/mol | 50.3 °C
64 | GGCTCTCGAAAGAGGCC (((.(((....)))))) | -43 kcal/mol | 56.9 °C
65 | GCTCCGCGAAAGCGCGGC ((..(((....)))..)) | -11.9 kcal/mol | 44.8 °C
66 | GCACAGCGAAAGCAGCGC ((.(.((....)).).)) | -19.4 kcal/mol | 53.6 °C
67 | CGCTCGGAAACGAATGCG ((((((....)))..))) | -23.3 kcal/mol | 45 °C
68 | GATCTTTCATAAGATC ((((((....)))))) | -31.4 kcal/mol | 44.8 °C
69 | GGTCACGAAAGTGTAACC ((((((....)))..))) | -18.3 kcal/mol | 39.6 °C
70 | GCTCCGCGAAAGCAGTGC ((.(.((....)).).)) | -12.5 kcal/mol | 41.4 °C
71 | GTATATGGAAACATATAC (((((((....))))))) | -42 kcal/mol | 47.9 °C
72 | GCACTGCGAAAGCTGGGC ((.(.((....)).).)) | -36.6 kcal/mol | 64.3 °C

Row | Sequence | folding enthalpy [1] | Tm [2]
73 | GAGGAGGGAAACCCCCTC ((((.((....)).)))) | -26 kcal/mol | 46.5 °C
74 | GGGTTCGGAAACGAGCTC (.(.(((....))).).) | -24 kcal/mol | 37.8 °C
75 | GATCCGTACCGGATC ((((((...)))))) | -34.8 kcal/mol | 58.9 °C
76 | GATCTGGTACCAGATC ((((((....)))))) | -37.8 kcal/mol | 56 °C
77 | GCTATTCGAAAGAAAAGC (((.(((....))).))) | -27.9 kcal/mol | 39.1 °C
78 | GTTTCCCGAAAGGGAAC (((.(((....)))))) | -14.1 kcal/mol | 50.6 °C
79 | GCCTCGCCGAAAGGCGGC (((..(((....)))))) | -5.04 kcal/mol | 55.4 °C
80 | GTCTACCGAAAGGTGAC (((.(((....)))))) | -23.8 kcal/mol | 50.3 °C
81 | GTAGCCGAAAGGCATAC ((((((....))).))) | -11.9 kcal/mol | 43.5 °C
82 | GATCCACAGATGGATC ((((((....)))))) | -38.6 kcal/mol | 49 °C
83 | GATCCAGGATGGATC ((((((...)))))) | -40.5 kcal/mol | 57.8 °C
84 | GATCGACACTCGATC ((((((...)))))) | -30.9 kcal/mol | 49.9 °C
85 | GAGTCCGAAAGGACACTC ((((((....)))..))) | -12.5 kcal/mol | 54.4 °C
86 | GATCGGGAGGCCGATC ((((((....)))))) | -46.1 kcal/mol | 56.2 °C
87 | GCGGTCTGCCGC ((((....)))) | -22.7 kcal/mol | 62.1 °C
88 | GCGGACGGAAACGTTCGC (((.(((....))).))) | -44.9 kcal/mol | 64.2 °C
89 | GATCCCCATCGGGATC ((((((....)))))) | -35.4 kcal/mol | 58.2 °C
90 | GCTGTTGGAAACAGTAGC (((..((....))..))) | -11.9 kcal/mol | 41.6 °C
91 | GCCTATGAAAATAGGC ((((((....)))))) | -34 kcal/mol | 58.9 °C
92 | GATCCTGCGAAGGATC ((((((....)))))) | -42.6 kcal/mol | 59.5 °C
93 | GATCTTTGAAAGATC ((((((...)))))) | -25.8 kcal/mol | 38.1 °C
